Data taken from ChEMBL document CHEMBL4689842, “EUbOPEN Chemogenomics Library wave 1” (2021).

Test system: HEK-293T
Assay: Multiplex assay against HEK293T;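 for Population Tubulin-Different-Phenotype (%): share of the cells with healthy nuclei that show this phenotype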
Format: toxicity, cell-based
Settings: human
How it was run: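 Live cells were stained at seeding with Hoechst33342, BioTracker Green Microtubule Cytoskeleton Dye, MitoTracker Red and Annexin V Alexa Fluor 680. Following compound addition, they were imaged on a CQ1 microscope at 37°C and 5% CO2 and gated by CellPathfinder machine learning into Hoechst high-intensity objects or normal cells, with normal cells split into healthy, pyknosed or fragmented nuclei and pyknosed cells into mitotic or apoptotic. Tubulin, mitochondrial-mass and membrane-permeability phenotypes are per cents of healthy-nucleus cells.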

[1] = 12 h, 1 µM, compound concentration 1 uM, replicate 1
[2] = 12 h, 1 µM, compound concentration 1 uM, replicate 2
[3] = 12 h, 10 µM, compound concentration 10 uM, replicate 1
[4] = 12 h, 10 µM, compound concentration 10 uM, replicate 2
[5] = 24 h, 1 µM, compound concentration 1 uM, replicate 1
[6] = 24 h, 1 µM, compound concentration 1 uM, replicate 2
[7] = 24 h, 10 µM, compound concentration 10 uM, replicate 1
[8] = 24 h, 10 µM, compound concentration 10 uM, replicate 2
[9] = 48 h, 1 µM, compound concentration 1 uM, replicate 1
[10] = 48 h, 1 µM, compound concentration 1 uM, replicate 2
[11] = 48 h, 10 µM, compound concentration 10 uM, replicate 1
[12] = 48 h, 10 µM, compound concentration 10 uM, replicate 2

O=C(O)c1ccc2cc(-c3ccc(O)c(C45CC6CC(CC(C6)C4)C5)c3)ccc2c1 [O-DEMETHYLATED ADAPALENE]
Population Apoptotic (%) [1]: 35% | Population Fragmented Nuclei (%) [1]: 6% | Population Healthy Nuclei (%) [1]: 60% | Population Hoechst High Intensity Objects (%) [1]: 5% | Population Membrane Permeable-Phenotype (%) [1]: 1% | Population Mitochondria Different-Phenotype (%) [1]: 70% | Population Mitotic Cells (%) [1]: 64% | Population Normal (%) [1]: 94% | Population Pyknosed Nuclei (%) [1]: 33% | Population Tubulin-Different-Phenotype (%) [1]: 30% | Total Cell Count [1]: 320 | Population Apoptotic (%) [2]: 12% | Population Fragmented Nuclei (%) [2]: 2% | Population Healthy Nuclei (%) [2]: 57% | Population Hoechst High Intensity Objects (%) [2]: 4% | Population Membrane Permeable-Phenotype (%) [2]: 8% | Population Mitochondria Different-Phenotype (%) [2]: 15% | Population Mitotic Cells (%) [2]: 87% | Population Normal (%) [2]: 95% | Population Pyknosed Nuclei (%) [2]: 40% | Population Tubulin-Different-Phenotype (%) [2]: 17% | Total Cell Count [2]: 214 | Population Apoptotic (%) [3]: 53% | Population Fragmented Nuclei (%) [3]: 21% | Population Healthy Nuclei (%) [3]: 33% | Population Hoechst High Intensity Objects (%) [3]: 15% | Population Mitochondria Different-Phenotype (%) [3]: 52% | Population Mitotic Cells (%) [3]: 46% | Population Normal (%) [3]: 84% | Population Pyknosed Nuclei (%) [3]: 45% | Population Tubulin-Different-Phenotype (%) [3]: 14% | Total Cell Count [3]: 204 | Population Apoptotic (%) [4]: 14% | Population Fragmented Nuclei (%) [4]: 8% | Population Healthy Nuclei (%) [4]: 43% | Population Hoechst High Intensity Objects (%) [4]: 5% | Population Membrane Permeable-Phenotype (%) [4]: 3% | Population Mitochondria Different-Phenotype (%) [4]: 6% | Population Mitotic Cells (%) [4]: 85% | Population Normal (%) [4]: 94% | Population Pyknosed Nuclei (%) [4]: 47% | Population Tubulin-Different-Phenotype (%) [4]: 11% | Total Cell Count [4]: 228 | Population Apoptotic (%) [5]: 37% | Population Fragmented Nuclei (%) [5]: 5% | Population Hoechst High Intensity Objects (%) [5]: 5% | Population Membrane Permeable-Phenotype (%) [5]: 6% | Population Mitochondria Different-Phenotype (%) [5]: 44% | Population Mitotic Cells (%) [5]: 62% | Population Normal (%) [5]: 94% | Population Pyknosed Nuclei (%) [5]: 19% | Population Tubulin-Different-Phenotype (%) [5]: 24% | Total Cell Count [5]: 354 | Population Apoptotic (%) [6]: 13% | Population Fragmented Nuclei (%) [6]: 6% | Population Healthy Nuclei (%) [6]: 75% | Population Hoechst High Intensity Objects (%) [6]: 1% | Population Membrane Permeable-Phenotype (%) [6]: 13% | Population Mitochondria Different-Phenotype (%) [6]: 14% | Population Mitotic Cells (%) [6]: 86% | Population Normal (%) [6]: 98% | Population Pyknosed Nuclei (%) [6]: 18% | Population Tubulin-Different-Phenotype (%) [6]: 26% | Total Cell Count [6]: 257 | Population Apoptotic (%) [7]: 52% | Population Fragmented Nuclei (%) [7]: 16% | Population Healthy Nuclei (%) [7]: 43% | Population Hoechst High Intensity Objects (%) [7]: 20% | Population Membrane Permeable-Phenotype (%) [7]: 1% | Population Mitochondria Different-Phenotype (%) [7]: 34% | Population Mitotic Cells (%) [7]: 47% | Population Normal (%) [7]: 79% | Population Pyknosed Nuclei (%) [7]: 40% | Population Tubulin-Different-Phenotype (%) [7]: 14% | Total Cell Count [7]: 218 | Population Apoptotic (%) [8]: 25% | Population Fragmented Nuclei (%) [8]: 11% | Population Healthy Nuclei (%) [8]: 50% | Population Hoechst High Intensity Objects (%) [8]: 11% | Population Membrane Permeable-Phenotype (%) [8]: 4% | Population Mitochondria Different-Phenotype (%) [8]: 17% | Population Mitotic Cells (%) [8]: 75% | Population Normal (%) [8]: 88% | Population Pyknosed Nuclei (%) [8]: 38% | Population Tubulin-Different-Phenotype (%) [8]: 16% | Total Cell Count [8]: 234 | Population Apoptotic (%) [9]: 26% | Population Fragmented Nuclei (%) [9]: 10% | Population Hoechst High Intensity Objects (%) [9]: 6% | Population Membrane Permeable-Phenotype (%) [9]: 2% | Population Mitochondria Different-Phenotype (%) [9]: 13% | Population Mitotic Cells (%) [9]: 73% | Population Normal (%) [9]: 93% | Population Tubulin-Different-Phenotype (%) [9]: 10% | Total Cell Count [9]: 565 | Population Apoptotic (%) [10]: 15% | Population Fragmented Nuclei (%) [10]: 9% | Population Healthy Nuclei (%) [10]: 80% | Population Hoechst High Intensity Objects (%) [10]: 2% | Population Membrane Permeable-Phenotype (%) [10]: 11% | Population Mitochondria Different-Phenotype (%) [10]: 1% | Population Mitotic Cells (%) [10]: 84% | Population Normal (%) [10]: 97% | Population Pyknosed Nuclei (%) [10]: 9% | Population Tubulin-Different-Phenotype (%) [10]: 19% | Total Cell Count [10]: 390 | Population Apoptotic (%) [11]: 51% | Population Fragmented Nuclei (%) [11]: 21% | Population Healthy Nuclei (%) [11]: 30% | Population Hoechst High Intensity Objects (%) [11]: 19% | Population Membrane Permeable-Phenotype (%) [11]: 1% | Population Mitochondria Different-Phenotype (%) [11]: 22% | Population Mitotic Cells (%) [11]: 48% | Population Normal (%) [11]: 80% | Population Pyknosed Nuclei (%) [11]: 48% | Population Tubulin-Different-Phenotype (%) [11]: 16% | Total Cell Count [11]: 217 | Population Apoptotic (%) [12]: 32% | Population Fragmented Nuclei (%) [12]: 12% | Population Healthy Nuclei (%) [12]: 33% | Population Hoechst High Intensity Objects (%) [12]: 9% | Population Mitochondria Different-Phenotype (%) [12]: 2% | Population Mitotic Cells (%) [12]: 67% | Population Normal (%) [12]: 90% | Population Pyknosed Nuclei (%) [12]: 53% | Population Tubulin-Different-Phenotype (%) [12]: 10% | Total Cell Count [12]: 243

CCOc1cc(N2CCC(O)CC2)ccc1Nc1ncc2c(n1)N(C1CCCC1)CCC(=O)N2C
Population Apoptotic (%) [1]: 17% | Population Fragmented Nuclei (%) [1]: 18% | Population Healthy Nuclei (%) [1]: 58% | Population Hoechst High Intensity Objects (%) [1]: 13% | Population Membrane Permeable-Phenotype (%) [1]: 3% | Population Mitochondria Different-Phenotype (%) [1]: 5% | Population Mitotic Cells (%) [1]: 82% | Population Normal (%) [1]: 86% | Population Pyknosed Nuclei (%) [1]: 22% | Population Tubulin-Different-Phenotype (%) [1]: 3% | Total Cell Count [1]: 614 | Population Apoptotic (%) [2]: 4% | Population Fragmented Nuclei (%) [2]: 6% | Population Healthy Nuclei (%) [2]: 87% | Population Hoechst High Intensity Objects (%) [2]: 2% | Population Membrane Permeable-Phenotype (%) [2]: 1% | Population Mitochondria Different-Phenotype (%) [2]: 15% | Population Mitotic Cells (%) [2]: 95% | Population Normal (%) [2]: 97% | Population Pyknosed Nuclei (%) [2]: 5% | Population Tubulin-Different-Phenotype (%) [2]: 5% | Total Cell Count [2]: 1724 | Population Apoptotic (%) [3]: 14% | Population Fragmented Nuclei (%) [3]: 18% | Population Healthy Nuclei (%) [3]: 62% | Population Hoechst High Intensity Objects (%) [3]: 13% | Population Membrane Permeable-Phenotype (%) [3]: 4% | Population Mitochondria Different-Phenotype (%) [3]: 5% | Population Mitotic Cells (%) [3]: 85% | Population Normal (%) [3]: 86% | Population Pyknosed Nuclei (%) [3]: 19% | Population Tubulin-Different-Phenotype (%) [3]: 4% | Total Cell Count [3]: 550 | Population Apoptotic (%) [4]: 8% | Population Fragmented Nuclei (%) [4]: 9% | Population Healthy Nuclei (%) [4]: 86% | Population Hoechst High Intensity Objects (%) [4]: 1% | Population Membrane Permeable-Phenotype (%) [4]: 0% | Population Mitotic Cells (%) [4]: 92% | Population Normal (%) [4]: 98% | Population Pyknosed Nuclei (%) [4]: 4% | Population Tubulin-Different-Phenotype (%) [4]: 2% | Total Cell Count [4]: 1779 | Population Apoptotic (%) [5]: 19% | Population Fragmented Nuclei (%) [5]: 16% | Population Healthy Nuclei (%) [5]: 73% | Population Hoechst High Intensity Objects (%) [5]: 7% | Population Membrane Permeable-Phenotype (%) [5]: 2% | Population Mitochondria Different-Phenotype (%) [5]: 4% | Population Mitotic Cells (%) [5]: 80% | Population Normal (%) [5]: 92% | Population Pyknosed Nuclei (%) [5]: 9% | Population Tubulin-Different-Phenotype (%) [5]: 3% | Total Cell Count [5]: 619 | Population Apoptotic (%) [6]: 4% | Population Fragmented Nuclei (%) [6]: 26% | Population Healthy Nuclei (%) [6]: 72% | Population Hoechst High Intensity Objects (%) [6]: 3% | Population Membrane Permeable-Phenotype (%) [6]: 0% | Population Mitochondria Different-Phenotype (%) [6]: 3% | Population Mitotic Cells (%) [6]: 95% | Population Normal (%) [6]: 96% | Population Pyknosed Nuclei (%) [6]: 1% | Population Tubulin-Different-Phenotype (%) [6]: 1% | Total Cell Count [6]: 2649 | Population Apoptotic (%) [7]: 19% | Population Fragmented Nuclei (%) [7]: 13% | Population Healthy Nuclei (%) [7]: 76% | Population Hoechst High Intensity Objects (%) [7]: 6% | Population Membrane Permeable-Phenotype (%) [7]: 8% | Population Mitochondria Different-Phenotype (%) [7]: 5% | Population Mitotic Cells (%) [7]: 80% | Population Normal (%) [7]: 93% | Population Pyknosed Nuclei (%) [7]: 9% | Population Tubulin-Different-Phenotype (%) [7]: 2% | Total Cell Count [7]: 597 | Population Apoptotic (%) [8]: 0% | Population Fragmented Nuclei (%) [8]: 27% | Population Healthy Nuclei (%) [8]: 70% | Population Hoechst High Intensity Objects (%) [8]: 3% | Population Membrane Permeable-Phenotype (%) [8]: 2% | Population Mitochondria Different-Phenotype (%) [8]: 0% | Population Mitotic Cells (%) [8]: 100% | Population Normal (%) [8]: 96% | Population Pyknosed Nuclei (%) [8]: 1% | Total Cell Count [8]: 3112
